PubChem BioAssay
Activity calls are given as the source filed them.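 The calls were made as follows, unless noted: active = viability at or below 30% in both replicate assays; inconclusive = viability at or below 30% in just one of the two assays; inactive = the rest.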

How the values were obtained:
[1] = Her2 expression decrease, cell viability multiplex – SKBR3 breast tumor cells, AlphaScreen, ATP viability, primary screen (AID 461;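 active = Her2 level under about 52% in both replicate screens, with viability over 70% of control, limit read from the data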;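 as to Her2 level: lower value means less Her2 protein in the cells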;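 as to viability: percent of carrier control wells set as 100% viability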); details: SKBR3 Her2 protein level, 18-24 h, measured here: SKBR3 viability, ATP luminescence, at 10 µM
[2] = target: Receptor tyrosine-protein kinase erbB-2 (Homo sapiens) (UniProt P04626); assay: as above; details: 18-24 h, at 10 µM, stronger effect = lower value
[3] = reduced viability of SK-BR-3 breast cancer cells – cell-based, 24 h, human, pilot screen (AID 572;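 active = viability at or below 10% of carrier control in both of two separate runs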;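 also: compound exposure lasted between 18 and 24 h rather than exactly 24 h; 100% = carrier-treated control wells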); details: SK-BR-3 viability, CellTiter-Glo luminescence, at 10 µM, stronger effect = lower value
[4] = HUVEC growth inhibition – cell-based, human, primary screen (AID 575); details: HUVEC proliferation, CellTiter-Glo luminescence, 72 h; at 10 µM; stronger effect = lower value;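 also: 100% = median of untreated cell wells with 0.1% DMSO on each plate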
In short: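 Assay system: Primary human umbilical vein endothelial cells | Quantity: 1250 cells per well | Medium: Supplemented EBM, 2% fetal bovine serum | Detection: CellTiter-Glo luminescence measuring cellular ATP | Read-out: % viability vs DMSO wells | Plate: Collagen-coated 384-well format | Times: 72 h exposure, 37 °C, 5% CO2, 30 min RT equilibration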

[5] = H69AR cell proliferation blockers – human, duplicate replicates, primary screen (AID 580;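 active = viability at or under a set limit in both replicates, limit being median viability minus 3 SD, cut at about 48% in these data, passing the limit was not always enough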;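 also: 100% = mean luminescence of untreated wells and 0% = no signal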); details: H69AR lung tumor cells viability, ATP luminescence, 72 h; at 10 µM; stronger effect = lower value
[6] = MRP1 drug-resistance reversers in H69AR cells – cell-based, doxorubicin co-treatment, pilot screen (AID 601;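 active = viability loss from added drug above about 55%, and viability with drug at most 40%, in both replicates, limit read from the data, passing the limit was not always enough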); details: CellTiter-Glo, 72 h, at 10 µM; for differential viability (reversal): stronger effect = higher value
[7] = yeast transport mutant growth inhibition pilot in 384-well plates, post-Golgi transport modulator project (AID 636; in the data active = inhibition above about 31%); details: absorbance 615 nm, about 18 h, stronger effect = higher value
[8] = growth suppression of yeast trafficking mutant, preliminary HTS, modulators of trafficking downstream of Golgi apparatus project, 1536-format plate, OD 615 nm (AID 637; in the data active = inhibition above about 30%); details: yeast transport mutant growth, absorbance 615 nm, 18 h; stronger effect = higher value
[9] = H69AR cells + 2 uM doxorubicin, measured here: viability with 2 uM doxorubicin, stronger effect = lower value
[10] = H69AR cells, compound alone cytotoxicity

Receptor tyrosine-protein kinase erbB-2 (Homo sapiens), sequence (P04626 whole entry, looked up): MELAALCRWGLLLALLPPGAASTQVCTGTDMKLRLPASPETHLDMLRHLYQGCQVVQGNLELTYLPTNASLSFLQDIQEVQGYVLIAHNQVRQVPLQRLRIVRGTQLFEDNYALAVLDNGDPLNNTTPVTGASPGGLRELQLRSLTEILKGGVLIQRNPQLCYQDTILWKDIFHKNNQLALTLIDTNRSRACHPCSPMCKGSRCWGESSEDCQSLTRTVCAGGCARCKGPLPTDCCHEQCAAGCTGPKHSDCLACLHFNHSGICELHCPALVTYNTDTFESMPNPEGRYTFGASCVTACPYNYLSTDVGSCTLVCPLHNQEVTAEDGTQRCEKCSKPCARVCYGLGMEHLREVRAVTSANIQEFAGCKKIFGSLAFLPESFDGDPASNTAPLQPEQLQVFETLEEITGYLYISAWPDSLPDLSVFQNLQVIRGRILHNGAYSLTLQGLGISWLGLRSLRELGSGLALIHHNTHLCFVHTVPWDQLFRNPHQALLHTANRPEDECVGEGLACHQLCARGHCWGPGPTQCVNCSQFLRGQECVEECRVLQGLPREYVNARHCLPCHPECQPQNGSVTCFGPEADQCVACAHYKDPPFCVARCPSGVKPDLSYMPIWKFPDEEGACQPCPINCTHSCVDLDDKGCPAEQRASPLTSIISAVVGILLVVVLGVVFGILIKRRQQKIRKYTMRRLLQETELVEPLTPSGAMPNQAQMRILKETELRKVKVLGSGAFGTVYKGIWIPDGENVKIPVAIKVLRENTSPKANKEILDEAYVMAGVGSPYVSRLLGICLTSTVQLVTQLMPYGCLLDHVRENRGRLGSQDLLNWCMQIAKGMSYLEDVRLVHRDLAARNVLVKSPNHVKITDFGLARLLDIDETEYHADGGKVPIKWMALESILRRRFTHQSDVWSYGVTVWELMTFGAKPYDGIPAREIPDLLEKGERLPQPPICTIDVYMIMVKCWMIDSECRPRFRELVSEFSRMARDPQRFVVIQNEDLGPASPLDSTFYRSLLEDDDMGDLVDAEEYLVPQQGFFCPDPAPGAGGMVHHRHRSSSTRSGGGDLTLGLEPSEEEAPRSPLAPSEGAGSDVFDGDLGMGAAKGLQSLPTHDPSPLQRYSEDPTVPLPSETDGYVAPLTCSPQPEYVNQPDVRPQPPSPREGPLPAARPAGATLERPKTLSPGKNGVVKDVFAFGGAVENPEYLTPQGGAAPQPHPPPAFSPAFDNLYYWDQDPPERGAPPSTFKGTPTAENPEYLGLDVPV

| Structure (SMILES) | viability [1] | Her2 level [2] | viability [3] | viability [4] | viability [5] | differential viability (reversal) ([6]; H69AR cells + 2 uM doxorubicin) | viability [6, 9] | viability [6, 10] | inhibition [7] | inhibition [8] |
| --- | --- | --- | --- | --- | --- | --- | --- | --- | --- | --- |
| Cc1ccc(-n2c(=O)[nH]c3c(C(N)=O)nc(CC(C)C)nc32)cc1 | 105% | 106% (inactive) | 105% (inactive) | 89% (inactive) | 72.6% (inactive) | -18.6% (inactive) | 91.2% | 72.6% | -2.76% (inactive) | 5.57% (inactive) |
| [O-][n+]1c2ccc3nonc3c2nn1-c1ccccc1Cl | 136% | 124% (inactive) | 136% (inactive) | 89.3% (inactive) | 95.1% (inactive) | 16.1% (inactive) | 79% | 95.1% | -0.4% (inactive) | -6.45% (inactive) |
| C1CCc2nnc(-c3nnc4n3CCCCC4)n2CC1 | 86.5% | 99.5% (inactive) | 86.5% (inactive) | 104% (inactive) | 93% (inactive) | 6.52% (inactive) | 86.4% | 93% | -1.28% (inactive) | 1.67% (inactive) |
| CC(=O)Nc1cccc(NC(=O)c2oc3ccccc3c2C)c1 | 81.5% | 92.5% (inactive) | 81.5% (inactive) | 76.8% (inactive) | 68.9% (inactive) | -12.4% (inactive) | 81.3% | 68.9% | -4.8% (inactive) | -1.43% (inactive) |
| CC1=C(C#N)C(=O)NC(C)(C)C1 | 114% | 102% (inactive) | 114% (inactive) | 91.8% (inactive) | 89.3% (inactive) | 3.02% (inactive) | 86.3% | 89.3% | -6% (inactive) | 1.8% (inactive) |
| N#CC1=C(N)Oc2n[nH]c(-c3cccs3)c2C1c1cccs1 (stereo not given) | 96.5% | 79.5% (inactive) | 96.5% (inactive) | 81.4% (inactive) | 83.8% (inactive) | -2.47% (inactive) | 86.3% | 83.8% | -3.73% (inactive) | -1.31% (inactive) |
| CC(C)CCNC(=O)C1CCN(C(=O)N(C)C)CC1 | 104% | 125% (inactive) | 104% (inactive) | 108% (inactive) | 98.8% (inactive) | 5% (inactive) | 93.8% | 98.8% | -1.41% (inactive) | -1.33% (inactive) |
| CC1(C)OC(=O)C(=CNC(CCC(N)=O)C(=O)O)C(=O)O1 (stereo not given) | 100% | 110% (inactive) | 100% (inactive) | 109% (inactive) | 86.2% (inactive) | -14.4% (inactive) | 101% | 86.2% | 6.49% (inactive) | 5.4% (inactive) |
| CCCCCCOC(=O)C(C#N)c1nc2ccccc2nc1N1CCCCC1 (stereo not given) | 94% | 88% (inactive) | 94% (inactive) | 63.8% (inactive) | 89.1% (inactive) | -11.9% (inactive) | 101% | 89.1% | -2.47% (inactive) | -2.33% (inactive) |
| Cc1ccc2c(c1)CCCN2C(=O)Nc1ccc2c(c1)OCO2 | 95.5% | 79% (inactive) | 95.5% (inactive) | 84.8% (inactive) | 89.5% (inactive) | 0.28% (inactive) | 89.2% | 89.5% | -6.27% (inactive) | 6.89% (inactive) |
| CC(=O)Nc1nc(-c2ccc(Cl)cc2)nc(C)c1C(C)=O | 96.5% | 89.5% (inactive) | 96.5% (inactive) | 89% (inactive) | 104% (inactive) | 9.83% (inactive) | 94.6% | 104% | -3.65% (inactive) | -2.83% (inactive) |
| Cc1cc(C)c(-c2cc(C(=O)Nc3c(C)n(C)n(-c4ccccc4)c3=O)[nH]n2)c(O)c1 | 99.5% | 98% (inactive) | 99.5% (inactive) | 97.5% (inactive) | 105% (inactive) | 4.32% (inactive) | 100% | 105% | -1.97% (inactive) | -5.09% (inactive) |
| Cn1c(Cc2csc(N)n2)nnc1SCC(=O)NCc1ccccc1 | 93% | 99.5% (inactive) | 93% (inactive) | 114% (inactive) | 100% (inactive) | -11.2% (inactive) | 111% | 100% | 0.39% (inactive) | -4.52% (inactive) |
| COc1cccc(OCc2nc3c4cnn(-c5ccccc5)c4ncn3n2)c1 | 97.5% | 99.5% (inactive) | 97.5% (inactive) | 80.1% (inactive) | 67.8% (inactive) | -20.5% (inactive) | 88.3% | 67.8% | -2.24% (inactive) | 3.44% (inactive) |
| CCNS(=O)(=O)c1ccc(S(=O)(=O)N(Cc2ccccn2)C2CCCCC2)cc1 | 102% | 87% (inactive) | 102% (inactive) | 109% (inactive) | 88.9% (inactive) | 13.6% (inactive) | 75.3% | 88.9% | -8.92% (inactive) | -5.17% (inactive) |
| CCCOc1ccc(-c2nnn(CC(=O)Nc3cccc(C(=O)OC)c3)n2)cc1 | 100% | 98% (inactive) | 100% (inactive) | 64.3% (inactive) | 48% (active) | -5.98% (inactive) | 54% | 48% | 1.87% (inactive) | 21.1% (inactive) |
